Key:
[1] = target: Human immunodeficiency virus type 1 reverse transcriptase (Human immunodeficiency virus 1, UniProt Q72547); test: Inhibition of HIV1 recombinant RNA-dependent DNA polymerase activity of reverse transcriptase assessed as incorporation of radioactive dTTP into poly(rA)/oligo(dT)
[2] = test system: Human immunodeficiency virus 1; test: Antiviral activity against HIV1 3B infected in human MT4 cells assessed as reduction of virus-induced cytopathic effect after 5 days; format: functional, organism-based; conditions: Human immunodeficiency virus 1, 3B, MT4, 120 h
Summary of the method: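 MT-4 cells infected with HIV-1 IIIB at about 100-times the CCID50 per ml of cell suspension, plated and mixed with compound, then incubated at 37 °C for 5 days. Viable cell number was then determined. EC50 is the concentration that reduces virus-induced cytopathicity by 50%.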

[3] = Cytotoxicity against human MT4 cells after 5 days; format: cell-based
Summary of the method: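 Run in MT-4 cells in parallel with the HIV-1 IIIB cytopathicity assay, with 37 °C incubation for 5 days and a read-out of viable MT-4 cell number.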

[4] = Selectivity index, CC50 for human MT4 cells to EC50 for HIV1 3B; format: toxicity, cell-based; conditions: read-out: Ratio CC50/EC50

| Structure (SMILES) | IC50 [1] [µM] | EC50 [2] [µM] | CC50 at 120 h [3] [µM] | selectivity ratio [4] |
| --- | --- | --- | --- | --- |
| O=C(CCl)Nc1ccc(Cl)cc1NS(=O)(=O)c1c(Cl)cccc1Cl | 32.7 | 1.5 | 160 | 107 |
| O=C(CCl)Nc1ccc(Cl)cc1NS(=O)(=O)c1cc(Cl)cc(Cl)c1 | 15.9 | 8.99 | > 292 | > 32 |
| O=c1[nH]c2ccc(Cl)cc2n1S(=O)(=O)c1c(Cl)cccc1Cl | > 100 | 1.52 | > 331 | > 218 |
| O=C1CN(S(=O)(=O)c2cccc(F)c2)c2cc(Cl)ccc2N1 | > 40 | 7.04 | 189 | 27 |
| O=c1[nH]c2ccc(Cl)cc2n1S(=O)(=O)c1ccccc1F | 0.85 | 0.23 | > 383 | > 1660 |
| O=C1CN(S(=O)(=O)c2c(F)cccc2F)c2cc(Cl)ccc2N1 | > 40 | 20.7 | 180 | 9 |
| O=C1CN(S(=O)(=O)c2ccccc2F)c2cc(Cl)ccc2N1 | > 40 | 6.1 | 197 | 32 |
| Cc1cc(C)cc(S(=O)(=O)N2CC(=O)Nc3ccc(Cl)cc32)c1 | > 40 | 0.1 | 80.6 | 782 |
| O=C1CN(S(=O)(=O)c2cc(F)cc(F)c2)c2cc(Cl)ccc2N1 | > 40 | 14 | 187 | 13 |
| N#Cc1cccc(S(=O)(=O)Nc2cc(Cl)ccc2NC(=O)CCl)c1 | 284 | > 156 | > 156 | < 1 |
| O=C1CN(S(=O)(=O)c2cc(Cl)cc(Cl)c2)c2cc(Cl)ccc2N1 | > 40 | 26.7 | ≥ 206 | > 8 |
| O=c1[nH]c2ccc(Cl)cc2n1S(=O)(=O)c1ccc(F)cc1 | > 40 | 36 | ≥ 355 | ≥ 10 |
| O=C1CN(S(=O)(=O)c2c(Cl)cccc2Cl)c2cc(Cl)ccc2N1 | 1.67 | 1.09 | > 319 | > 293 |
| O=c1[nH]c2ccc(Cl)cc2n1S(=O)(=O)c1cc(Cl)cc(Cl)c1 | 0.003 | 0.048 | 179 | 3740 |
| O=C1CN(S(=O)(=O)c2ccc(F)cc2)c2cc(Cl)ccc2N1 | > 40 | > 172 | 172 | < 1 |
| N#Cc1cccc(S(=O)(=O)n2c(=O)[nH]c3ccc(Cl)cc32)c1 | 0.36 | 0.149 | 205 | 1360 |
| Cc1cc(C)cc(S(=O)(=O)Nc2cc(Cl)ccc2NC(=O)CCl)c1 | 3.36 | 0.047 | 35.1 | 747 |
| N#Cc1cccc(S(=O)(=O)N2CC(=O)Nc3ccc(Cl)cc32)c1 | > 40 | ≥ 47.7 | 186 | ≤ 4 |
| O=C(CCl)Nc1ccc(Cl)cc1NS(=O)(=O)c1c(F)cccc1F | 30.4 | 6.96 | 175 | 25 |
| O=C(CCl)Nc1ccc(Cl)cc1NS(=O)(=O)c1cc(F)cc(F)c1 | 27.8 | 11.2 | 179 | 16 |
| O=c1[nH]c2ccc(Cl)cc2n1S(=O)(=O)c1cccc(F)c1 | 0.132 | 0.043 | 128 | 2960 |
| O=C1Nc2ccc(Cl)cc2[C@@](C#CC2CC2)(C(F)(F)F)O1 [EFAVIRENZ] | – | – | > 6 | – |
| Cc1ccnc2c1NC(=O)c1cccnc1N2C1CC1 [NEVIRAPINE] | – | – | > 15 | – |
